# Test results: paper PMC9091492 (RSC Advances, 2018)
# Tests used:
# Type in all cases: cell-based
# [1] = MTT cytotoxic assay, HeLa; details: human, HeLa cells
# Method in brief: (§1)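 Cells grown in RPMI-1640 with 10% fetal bovine serum, 5% CO2, 37 °C. Seeded at 5 × 10^4 cells per mL, 24 h to form a monolayer, then medium replaced with fresh medium plus test compound at 50, 25, 12.5, 6.25, 3.125, 1.5625 μg mL−1. After 3 days, MTT 4 h, formazan in DMSO, OD 570 nm. Inhibition rate from OD versus control, IC50 calculated; three individual experiments, mean ± SD; adriamycin positive control.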
# [2] = MTT cytotoxic assay, HepG2; details: human, HepG2 cells
# Method in brief: as §1
# [3] = MTT cytotoxic assay, A549; details: human, A549 cells
# Method in brief: as §1
structure (smiles),measurement,setting,value
"COc1cccc2c1C(=O)c1c(O)c3c(c(O)c1C2=O)C[C@@](O)(C(=O)CO)C[C@@H]3O[C@H]1C[C@H](N)[C@H](O)[C@H](C)O1 [Adriamycin, adriamycin]",IC50 at 3 days,[1],480 ± 70 nM
same,IC50 at 3 days,[2],1250 ± 40 nM
same,IC50 at 3 days,[3],680 ± 60 nM
